Assay results: ChEMBL document CHEMBL5705905, “Pharmacological targeting of kinases MST1 and MST2 augments tissue repair and regeneration” (Sci Transl Med, 2016)
Calls of active or inactive are those of the source. The calls are words filed in the database; no cut-off is given here.

Legend:
[1] = molecular target: Tyrosine-protein kinase Lyn (Homo sapiens) (UniProt P07948); test: Inhibition of LYN (unknown origin) assessed as remaining activity at 1 uM by Kinome scan method relative to control
[2] = molecular target: Cyclin-dependent kinase 4/cyclin D1 (Homo sapiens) (UniProt P11802+P24385); test: Inhibition of CDK4/cyclinD1 (unknown origin) assessed as remaining activity at 1 uM by Kinome scan method relative to control; assay type: protein-complex assay
Outline: (§1)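 Active-site-dependent competition-binding profiling (KINOMEscan) at 1 μM against a 468-kinase panel; compound supplied from a 10 mM DMSO stock. Read-out is ctrl% = (test signal − positive control signal)/(negative control signal − positive control signal) × 100. DMSO is the negative control (100%) and a control compound the positive control (0%). Lower ctrl% means tighter binding.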

[3] = molecular target: Serine/threonine-protein kinase PLK4 (Homo sapiens) (UniProt O00444); test: Inhibition of PLK4 (unknown origin) assessed as remaining activity at 1 uM by Kinome scan method relative to control
[4] = molecular target: Calcium/calmodulin-dependent protein kinase type IV (Homo sapiens) (UniProt Q16566); test: Inhibition of CAMK4 (unknown origin) assessed as remaining activity at 1 uM by Kinome scan method relative to control; outline: as §1
Sequence of Calcium/calmodulin-dependent protein kinase type IV (Homo sapiens) (Q16566 whole entry): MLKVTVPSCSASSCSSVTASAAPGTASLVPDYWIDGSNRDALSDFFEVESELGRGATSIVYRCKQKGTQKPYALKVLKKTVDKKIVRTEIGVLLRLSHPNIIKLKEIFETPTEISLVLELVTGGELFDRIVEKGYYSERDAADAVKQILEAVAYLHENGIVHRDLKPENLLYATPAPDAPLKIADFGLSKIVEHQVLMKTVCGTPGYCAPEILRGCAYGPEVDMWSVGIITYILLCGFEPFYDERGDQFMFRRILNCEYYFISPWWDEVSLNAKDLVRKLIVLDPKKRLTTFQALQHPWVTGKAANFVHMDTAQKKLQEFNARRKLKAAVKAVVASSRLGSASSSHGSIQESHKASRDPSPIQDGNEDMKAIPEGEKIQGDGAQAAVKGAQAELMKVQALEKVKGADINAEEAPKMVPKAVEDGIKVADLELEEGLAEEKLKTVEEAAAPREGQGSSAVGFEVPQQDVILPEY

[5] = molecular target: Leukocyte tyrosine kinase receptor (Homo sapiens) (UniProt P29376); test: Inhibition of LTK (unknown origin) assessed as remaining activity at 1 uM by Kinome scan method relative to control
[6] = test system: Epidermal growth factor receptor (Homo sapiens), P00533 [G719S]; test: Inhibition of EGFR G719S mutant (unknown origin) assessed as remaining activity at 1 uM by Kinome scan method relative to control
[7] = molecular target: Mitogen-activated protein kinase 12 (Homo sapiens) (UniProt P53778); test: Inhibition of P38gamma (unknown origin) assessed as remaining activity at 1 uM by Kinome scan method relative to control
Mus musculus = test: Protection against APAP induced liver injury in mouse assessed as increase in survival rate at 1 mg/kg, ip administered at 2.5 hrs in the presence of NAC […]; assay type: functional
Outline: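 Wild-type mice given oral APAP 400 mg/kg, then i.p. vehicle, NAC 250 mg/kg, 1 mg/kg test agent, or NAC plus test agent at 1.5 or 2.5 h. Mortality was tracked with n = 10–11 per group, Mantel-Cox test. Separately, TUNEL was done on liver after 200 mg/kg APAP with treatment at 2.5 h.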

HepG2 = test: Inhibition of Flag-tagged MST1 D109A mutant (unknown origin) in human HepG2 cells assessed as MOB1 phosphorylation level at 3 uM by immunoblot analysis; assay type: cell-based
[8] = molecular target: Tyrosine-protein kinase HCK (Homo sapiens) (UniProt P08631); test: Inhibition of HCK (unknown origin) assessed as remaining activity at 1 uM by Kinome scan method relative to control
Sequence of Tyrosine-protein kinase HCK (Homo sapiens) (P08631 2-526 limits assumed): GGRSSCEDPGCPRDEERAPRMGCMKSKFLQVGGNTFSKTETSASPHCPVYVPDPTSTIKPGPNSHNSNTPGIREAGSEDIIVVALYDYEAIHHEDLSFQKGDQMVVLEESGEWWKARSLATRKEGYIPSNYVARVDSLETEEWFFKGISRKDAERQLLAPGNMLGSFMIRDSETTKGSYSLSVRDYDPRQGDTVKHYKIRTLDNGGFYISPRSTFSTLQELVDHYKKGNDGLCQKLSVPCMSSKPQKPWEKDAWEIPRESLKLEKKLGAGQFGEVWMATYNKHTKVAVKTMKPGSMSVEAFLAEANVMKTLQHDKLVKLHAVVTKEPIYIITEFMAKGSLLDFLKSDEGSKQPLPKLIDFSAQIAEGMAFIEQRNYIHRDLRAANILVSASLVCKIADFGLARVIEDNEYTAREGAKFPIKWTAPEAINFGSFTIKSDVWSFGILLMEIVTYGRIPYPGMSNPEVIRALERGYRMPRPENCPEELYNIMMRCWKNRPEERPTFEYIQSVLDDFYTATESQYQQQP

[9] = molecular target: Serine/threonine-protein kinase ULK3 (Homo sapiens) (UniProt Q6PHR2); test: Inhibition of ULK3 (unknown origin) assessed as remaining activity at 1 uM by Kinome scan method relative to control
[10] = test system: Hepatocyte growth factor receptor (Homo sapiens), P08581 [M1250T]; test: Inhibition of MET M1250T mutant (unknown origin) assessed as remaining activity at 1 uM by Kinome scan method relative to control
[11] = molecular target: Dual specificity mitogen-activated protein kinase kinase 4 (Homo sapiens) (UniProt P45985); test: Inhibition of MEK4 (unknown origin) assessed as remaining activity at 1 uM by Kinome scan method relative to control
[12] = molecular target: Phosphatidylinositol 4-phosphate 3-kinase C2 domain-containing subunit beta (Homo sapiens) (UniProt O00750); test: Inhibition of PIK3C2B (unknown origin) assessed as remaining activity at 1 uM by Kinome scan method relative to control
Sequence of Phosphatidylinositol 4-phosphate 3-kinase C2 domain-containing subunit beta (Homo sapiens) (O00750 whole entry, the tested form may be a part): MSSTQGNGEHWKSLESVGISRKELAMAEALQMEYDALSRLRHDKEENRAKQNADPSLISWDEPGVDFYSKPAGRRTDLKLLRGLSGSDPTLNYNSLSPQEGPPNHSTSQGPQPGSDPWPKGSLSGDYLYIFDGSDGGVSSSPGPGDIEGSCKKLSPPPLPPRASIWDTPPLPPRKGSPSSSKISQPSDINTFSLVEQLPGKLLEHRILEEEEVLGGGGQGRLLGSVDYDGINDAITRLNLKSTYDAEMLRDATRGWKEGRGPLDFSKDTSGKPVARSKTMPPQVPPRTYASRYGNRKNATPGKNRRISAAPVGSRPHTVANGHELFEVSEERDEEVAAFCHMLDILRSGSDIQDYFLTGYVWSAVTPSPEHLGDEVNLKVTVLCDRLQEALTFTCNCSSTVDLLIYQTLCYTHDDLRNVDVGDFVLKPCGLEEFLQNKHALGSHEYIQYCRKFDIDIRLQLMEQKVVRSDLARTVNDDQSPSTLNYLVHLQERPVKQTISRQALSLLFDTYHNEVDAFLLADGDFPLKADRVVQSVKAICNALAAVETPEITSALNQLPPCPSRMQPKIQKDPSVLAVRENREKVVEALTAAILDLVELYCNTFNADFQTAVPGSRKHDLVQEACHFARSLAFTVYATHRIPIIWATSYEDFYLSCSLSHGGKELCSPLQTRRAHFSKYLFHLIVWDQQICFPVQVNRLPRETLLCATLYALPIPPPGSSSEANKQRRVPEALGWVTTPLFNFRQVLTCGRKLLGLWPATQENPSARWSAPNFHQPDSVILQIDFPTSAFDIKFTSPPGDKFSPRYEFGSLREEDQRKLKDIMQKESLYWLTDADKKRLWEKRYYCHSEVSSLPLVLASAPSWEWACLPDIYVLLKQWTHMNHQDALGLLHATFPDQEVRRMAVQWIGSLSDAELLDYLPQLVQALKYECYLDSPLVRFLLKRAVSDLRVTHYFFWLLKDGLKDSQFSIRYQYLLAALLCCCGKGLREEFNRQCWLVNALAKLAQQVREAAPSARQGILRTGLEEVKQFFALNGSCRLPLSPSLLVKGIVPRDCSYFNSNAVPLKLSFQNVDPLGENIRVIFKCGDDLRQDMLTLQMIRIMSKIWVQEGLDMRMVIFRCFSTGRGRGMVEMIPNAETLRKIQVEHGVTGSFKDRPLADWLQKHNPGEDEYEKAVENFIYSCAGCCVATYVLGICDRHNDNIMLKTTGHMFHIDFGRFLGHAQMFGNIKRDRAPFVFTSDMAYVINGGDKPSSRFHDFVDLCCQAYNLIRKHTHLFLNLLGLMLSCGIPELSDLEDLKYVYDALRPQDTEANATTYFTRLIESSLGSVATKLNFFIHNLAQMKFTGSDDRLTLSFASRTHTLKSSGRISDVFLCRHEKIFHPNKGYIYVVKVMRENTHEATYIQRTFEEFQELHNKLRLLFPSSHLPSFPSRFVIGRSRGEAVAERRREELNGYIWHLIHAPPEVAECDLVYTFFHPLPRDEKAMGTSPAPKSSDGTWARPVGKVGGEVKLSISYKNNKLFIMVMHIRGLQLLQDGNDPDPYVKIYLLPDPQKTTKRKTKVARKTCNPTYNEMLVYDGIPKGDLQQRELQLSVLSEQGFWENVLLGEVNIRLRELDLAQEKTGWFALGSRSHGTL

[13] = Acute toxicity in wild-type mouse assessed as bromodeoxyuridine positive cells at 1 mg/kg,ip administrated daily for 2 months and after 2 weeks drug withdrawal by H and E staining based immunohistochemical analysis; assay type: organism-based; conditions: in vivo, 1460 h
Outline: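 Wild-type mice dosed 1 mg/kg i.p. daily for 2 months (vehicle 0.1% citric acid aqueous solution with 20% Kolliphor HS 15), or dosed and then withdrawn 2 weeks. Liver sections given H&E and IHC for CK19 and BrdU; positive cells counted, n = 3; means ± SD, Student's t test.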

[14] = MRT (0 to infinity) in male Sprague-Dawley rat at 5 mg/kg, iv measured for 24 hrs by LC-MS/MS analysis; assay type: ADME, organism-based; conditions: in vivo
[15] = molecular target: Serine/threonine-protein kinase PRP4 homolog (Homo sapiens) (UniProt Q13523); test: Inhibition of PRP4 (unknown origin) assessed as remaining activity at 1 uM by Kinome scan method relative to control
Sequence of Serine/threonine-protein kinase PRP4 homolog (Homo sapiens) (Q13523 whole entry): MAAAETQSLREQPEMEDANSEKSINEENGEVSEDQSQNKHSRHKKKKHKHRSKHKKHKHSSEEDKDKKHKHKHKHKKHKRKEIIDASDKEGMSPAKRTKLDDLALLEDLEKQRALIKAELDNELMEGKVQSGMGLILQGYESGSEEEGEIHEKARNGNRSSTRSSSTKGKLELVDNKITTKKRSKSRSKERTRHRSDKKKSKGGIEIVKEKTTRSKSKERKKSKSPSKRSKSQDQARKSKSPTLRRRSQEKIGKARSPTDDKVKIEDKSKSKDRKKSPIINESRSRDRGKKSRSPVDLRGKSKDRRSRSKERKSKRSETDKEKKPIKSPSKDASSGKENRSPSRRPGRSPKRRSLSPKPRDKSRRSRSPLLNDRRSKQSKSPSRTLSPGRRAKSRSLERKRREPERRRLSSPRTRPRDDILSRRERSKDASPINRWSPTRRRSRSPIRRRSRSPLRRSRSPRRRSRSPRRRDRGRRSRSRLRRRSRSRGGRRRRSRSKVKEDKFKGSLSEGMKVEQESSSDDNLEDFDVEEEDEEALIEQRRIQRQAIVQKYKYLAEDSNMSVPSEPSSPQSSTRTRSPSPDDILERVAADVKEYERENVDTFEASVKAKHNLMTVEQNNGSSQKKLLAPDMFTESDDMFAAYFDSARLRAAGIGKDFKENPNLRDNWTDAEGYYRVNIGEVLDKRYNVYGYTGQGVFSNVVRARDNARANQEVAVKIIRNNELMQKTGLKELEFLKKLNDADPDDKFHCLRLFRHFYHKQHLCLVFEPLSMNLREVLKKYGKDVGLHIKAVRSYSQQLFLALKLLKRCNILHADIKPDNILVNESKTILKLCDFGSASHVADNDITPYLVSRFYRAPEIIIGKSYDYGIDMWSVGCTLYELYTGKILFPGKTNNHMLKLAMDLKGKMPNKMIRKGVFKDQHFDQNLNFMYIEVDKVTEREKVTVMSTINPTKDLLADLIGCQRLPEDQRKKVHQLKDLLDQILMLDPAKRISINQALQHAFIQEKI

[16] = molecular target: Mitogen-activated protein kinase kinase kinase 2 (Homo sapiens, UniProt Q9Y2U5); test: Binding affinity to MAP3K2 (unknown origin) assessed as dissociation constant
[17] = molecular target: Non-receptor tyrosine-protein kinase TNK1 (Homo sapiens) (UniProt Q13470); test: Inhibition of TNK1 (unknown origin) assessed as remaining activity at 1 uM by Kinome scan method relative to control
Sequence of Non-receptor tyrosine-protein kinase TNK1 (Homo sapiens) (Q13470 whole entry): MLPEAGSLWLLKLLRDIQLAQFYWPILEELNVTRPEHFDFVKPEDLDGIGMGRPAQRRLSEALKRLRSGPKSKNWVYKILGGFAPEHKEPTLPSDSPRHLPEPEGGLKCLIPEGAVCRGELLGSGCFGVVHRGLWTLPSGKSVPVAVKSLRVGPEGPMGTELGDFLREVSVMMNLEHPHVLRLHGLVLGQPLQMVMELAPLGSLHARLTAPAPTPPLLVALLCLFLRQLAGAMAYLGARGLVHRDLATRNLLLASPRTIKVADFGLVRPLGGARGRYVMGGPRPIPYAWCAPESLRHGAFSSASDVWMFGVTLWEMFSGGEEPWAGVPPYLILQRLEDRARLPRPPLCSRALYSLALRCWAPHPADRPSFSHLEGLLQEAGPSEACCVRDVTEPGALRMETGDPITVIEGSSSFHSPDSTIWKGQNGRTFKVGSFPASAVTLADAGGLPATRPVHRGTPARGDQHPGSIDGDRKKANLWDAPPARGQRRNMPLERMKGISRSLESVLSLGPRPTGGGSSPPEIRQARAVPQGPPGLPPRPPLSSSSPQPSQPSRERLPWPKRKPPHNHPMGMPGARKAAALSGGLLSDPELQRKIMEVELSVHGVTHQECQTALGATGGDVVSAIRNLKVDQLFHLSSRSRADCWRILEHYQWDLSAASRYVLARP

[18] = molecular target: Tyrosine-protein kinase Fer (Homo sapiens) (UniProt P16591); test: Inhibition of FER (unknown origin) assessed as remaining activity at 1 uM by Kinome scan method relative to control
[19] = molecular target: Casein kinase II subunit alpha' (Homo sapiens) (UniProt P19784); test: Inhibition of CSNK2A2 (unknown origin) assessed as remaining activity at 1 uM by Kinome scan method relative to control; outline: as §1
[20] = molecular target: T1, Serine/threonine-protein kinase 4 (Homo sapiens, UniProt Q13043); test: Inhibition of Flag-tagged full-length MST1 (unknown origin) transfected in HEK293T cells assessed as MOB1a phosphorylation level incubated for 3 hrs by immunoblot analysis
T1 sequence (Q13043 whole entry): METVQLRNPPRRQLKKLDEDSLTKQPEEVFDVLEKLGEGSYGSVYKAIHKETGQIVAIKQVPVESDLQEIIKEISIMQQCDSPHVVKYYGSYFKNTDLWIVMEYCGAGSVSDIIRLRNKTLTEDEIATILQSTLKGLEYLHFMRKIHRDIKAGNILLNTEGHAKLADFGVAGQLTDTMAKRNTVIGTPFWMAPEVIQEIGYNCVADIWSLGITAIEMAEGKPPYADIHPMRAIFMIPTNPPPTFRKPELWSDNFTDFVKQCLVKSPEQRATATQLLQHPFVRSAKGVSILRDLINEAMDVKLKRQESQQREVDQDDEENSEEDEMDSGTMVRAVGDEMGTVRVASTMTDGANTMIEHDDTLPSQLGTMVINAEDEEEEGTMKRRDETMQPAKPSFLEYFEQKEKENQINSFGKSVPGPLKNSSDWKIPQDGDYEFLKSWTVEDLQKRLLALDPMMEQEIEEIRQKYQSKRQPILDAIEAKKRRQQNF

[21] = molecular target: Inhibitor of nuclear factor kappa-B kinase subunit epsilon (Homo sapiens) (UniProt Q14164); test: Inhibition of IKK-epsilon (unknown origin) assessed as remaining activity at 1 uM by Kinome scan method relative to control

Sequence of Tyrosine-protein kinase Lyn (Homo sapiens) (P07948 2-512 limits assumed): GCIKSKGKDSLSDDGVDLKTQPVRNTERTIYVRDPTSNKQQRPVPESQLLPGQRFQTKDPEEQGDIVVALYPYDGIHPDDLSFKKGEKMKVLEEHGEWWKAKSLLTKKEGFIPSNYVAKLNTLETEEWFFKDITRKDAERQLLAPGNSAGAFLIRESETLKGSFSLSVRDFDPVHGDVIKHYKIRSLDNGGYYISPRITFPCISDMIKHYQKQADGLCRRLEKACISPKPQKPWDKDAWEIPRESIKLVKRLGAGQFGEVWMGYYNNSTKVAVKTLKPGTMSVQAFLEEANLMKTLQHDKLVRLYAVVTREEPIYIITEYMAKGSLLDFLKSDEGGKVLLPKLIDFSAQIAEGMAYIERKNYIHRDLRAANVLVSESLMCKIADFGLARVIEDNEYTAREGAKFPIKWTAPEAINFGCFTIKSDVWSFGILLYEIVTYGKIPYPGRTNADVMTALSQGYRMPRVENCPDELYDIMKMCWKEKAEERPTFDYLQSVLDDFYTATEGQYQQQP

## CN1C(=O)c2sccc2N(C)c2nc(Nc3ccc(S(N)(=O)=O)cc3)ncc21
[1]
  Activity: 100%
[2]
  Activity: 93%
[3]
  Activity: 14%
[4]
  Activity: 100%
[5]
  Activity: 100%
[6]
  Activity: 78%
[7]
  Activity: 48%
Mus musculus
  Activity: ~40%
HepG2
  inhibition: Active
[8]
  Activity: 100%
[9]
  Activity: 84%
[10]
  Activity: 81%
[11]
  Activity: 100%
[12]
  Activity: 100%
[13]
  Activity: Non-Toxic
[14]
  MRT inf: 1.36 h
[15]
  Activity: 97%
[16]
  Kd: 19 nM
[17]
  Activity: 69%
[18]
  Activity: 100%
[19]
  Activity: 97%
[20]
  IC50: 71.1 nM
[21]
  Activity: 86%
